SENP1 FRET inh: human SENP1 catalytic domain inhibitors, primary screen, biochemical, FRET, uHTS; Sentrin-specific protease 1 (Homo sapiens), Q9P0U3; recombinant SENP1 catalytic domain, CyPet-SUMO1-YPet FRET cleavage; inhibition, % at 10 µM; hit rate 0.21% among 360,000; AID 624204, 2012;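 active = inhibition at least 30% at 10 µM, raw YFP signal under a set limit, fluorescence ratio 0.5 to 1.5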
Target sequence (Q9P0U3 419-644 limits assumed): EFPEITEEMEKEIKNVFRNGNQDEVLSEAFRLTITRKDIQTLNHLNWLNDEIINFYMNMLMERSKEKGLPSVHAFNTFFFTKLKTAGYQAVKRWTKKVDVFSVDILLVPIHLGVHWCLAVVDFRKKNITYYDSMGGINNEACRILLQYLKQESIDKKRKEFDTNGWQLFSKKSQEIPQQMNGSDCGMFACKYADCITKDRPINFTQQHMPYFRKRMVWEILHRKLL
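Material: hSENP1 catalytic domain, recombinant; medium: Tris pH 8 with BME, BSA, NP40 and catalase; compound: single concentration of 10 µM compound, 0.5% DMSO final; technique: FRET read of cyan and yellow fluorescence; timing: 50 min enzyme reaction, room temperature, light-protected; reagent: SFCypet-SUMO1-SFYpet substrate at 25 nM; control set: no-enzyme low, enzyme-DMSO high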
GRIN3A LBD mod: binders of NR3A ligand-binding domain, primary screen, biophysical, differential scanning fluorimetry, uHTS; NR3A LBD differential scanning fluorimetry, Tm shift; 0% = protein alone, 100% = glycine-bound protein; Tm shift relative to glycine control, % at 25 µM; hit rate 2.5% among 340,000; AID 1259313, 2017;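 active = melting temperature shift of at least 10% of the positive control shift, at one fixed dose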
FAS-TE inh: FAS thioesterase domain inhibitors, primary screen, biochemical, fluorescence intensity, uHTS; Fatty acid synthase (Homo sapiens), P49327; inhibition, % at 15 µM; hit rate 0.67% among 360,000; recombinant FAS-TE, OMFH fluorogenic substrate, fluorescence endpoint;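 active = compounds whose normalised, plate-corrected inhibition of enzyme fluorescence in the single-dose primary screen is 50% or more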
iPSC survival up: enhancers of single-cell hiPSC survival, primary screen, ATPlite luminescence | survival enhancement, % at 20 µM | AID 602274, 2012 | hit rate 0.044% among 360,000 | 100% = ROCK inhibitor wells, 0% = DMSO; in the data active = survival enhancement above about 18%;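 also: cells exposed to compounds for 16 hours before the ATP read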
Arr AP2 block: inhibitors of beta-arrestin/AP2 binding, primary screen, biochemical, GPCR trafficking, flow cytometry | beta-arrestin 1 C-terminal peptide binding to AP2 beta2-adaptin appendage (human) | FITC-arrestin peptide / GST-AP2 beads; AP2 beta2 appendage carries R879A mutation | inhibition, % at 10 µM | hit rate 0.31% among 340,000;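 active = inhibition above a set limit, near 3 SD of compounds lacking own fluorescence, cut at about 54% in these data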
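System: GST-tagged AP2 beta2-adaptin appendage (R879A) on 4 µm glutathione beads / Reagent: FITC-arrestin peptide, 50 nM / Detection: HyperCyt-sampled flow cytometry, FL1 channel, ex 488/em 535 nm / Timing: 12 min plus 1 h, RT / Buffer or medium: PBS plus Tween 20 (0.05%) and BSA (0.1%)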
H9c2 protect: cardioprotection against H2O2-induced cell death, primary screen, uHTS, H9c2 cells, ATPLite luminescence. H9c2 cardiomyocytes, H2O2 injury protection, 2 h. protection from H2O2 cell death, % at 20 µM. hit rate 0.63% among 360,000;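 active = compounds giving at least 50% protection of heart cells from peroxide-induced death in the single-dose screen, raw or plate-pattern-corrected value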
Numbers stand for hits; - = inactive; . = not tested or not shown. A selection: hits, their analogues and other compounds. The true share with any hit is near 4%.

SMILES	SENP1 FRET inh	GRIN3A LBD mod	FAS-TE inh	iPSC survival up	Arr AP2 block	H9c2 protect
Cc1cc(C(=O)OC(C(=O)Nc2cccc(C(F)(F)F)c2)c2ccccc2)c(C)o1 (stereo not drawn)	-	13	-	-	-	-
Nc1nc2ncccn2c1-c1ccc(F)c(F)c1	-	.	.	.	.	.
CC(C)CN1C(=O)CN(S(C)(=O)=O)CC1(C)C(=O)Nc1ccc2c(c1)OCCO2 (stereo not drawn)	-	.	.	.	.	.
COc1cccc(CN2CCC2(C)C(=O)Nc2cnc3ccccc3c2)c1F (stereo not drawn)	-	.	-	-	.	-
COc1ccc(Nc2nc(-c3ccc4c(c3)NC(=O)CO4)cs2)cc1	-	15	-	-	-	-
COc1c2c(cc(O)c1C(C)=O)OC(C)(C)C=C2	-	-	-	-	-	-
O=C(/C=C1\NC2(CCCC2)Cc2ccccc21)C(=O)N/N=C/c1ccccc1O	-	-	-	-	-	80
S=C(Nc1ccc(Cl)cc1)Nc1ccc2cn[nH]c2c1	-	26	-	-	-	-
O=C(COC(=O)c1ccc2[nH]c3c(c2c1)CCCC3)Nc1ccccc1Cl	-	12.6	-	-	-	-
N#CC(=C1NC(=O)c2ccccc21)c1nc2ccccc2n1CCO	-	.	-	-	.	-
CN1OC[C@@H]2CN[C@H](c3ccc(-c4cc5ccccc5o4)cc3)C[C@@H]21	-	.	-	-	.	-
Cc1ccc(C(=O)O)cc1NC(=O)C1=CSCCO1	-	21	-	-	-	-
CCn1ncc(CNC(=O)CCCSc2nc(-c3ccco3)cc(C(F)(F)F)n2)c1C	-	-	-	-	-	-
COc1cccc(/C=N/NC(=O)CSc2nnc(C)n2-c2ccccc2)c1O	-	-	-	-	-	80
COc1ccc(NC(=O)c2cc3ccc4c5ccccc5[nH]c4c3cc2O)cc1	-	229.5	-	-	-	-
COc1cccc(-c2cnc(C(O)c3ccc(C(C)(C)C)cc3)[nH]2)c1 (stereo not drawn)	-	.	-	-	.	-
CCOC(=O)C1=C[C@@H](C(C)(C)C)N(S(=O)(=O)c2ccc(C)cc2)[C@H]1c1ccc(C)cc1	-	.	-	-	.	-
CCCC(=O)N1CCCC1(C)C(=O)Nc1ccc(OC(F)F)cc1 (stereo not drawn)	-	.	-	-	.	-
Cc1cc([N+](=O)[O-])nn1CC(=O)N1CCc2ccccc2C1	-	-	-	-	-	-
C[C@@H]1CN([C@H](C)CO)C(=O)c2cc(Br)cnc2O[C@@H]1CN(C)Cc1ccc(F)cc1	-	.	-	-	.	-
Cc1cc(NC(=O)COC(=O)c2oc3c(ccc4ccccc43)c2C)no1	-	-	-	-	-	-
COc1cccc(CN2CCC2(C)C(=O)Nc2cccc(NS(C)(=O)=O)c2)c1OC (stereo not drawn)	-	.	-	-	.	-
CC1=NN2C(=N)/C(=C\c3cc(C)n(-c4ccc(C)cc4)c3C)C(=O)N=C2S1	-	21.8	-	-	-	-
O=C(NCC1COc2ccccc2O1)c1ccc(F)c(S(=O)(=O)N2CCOCC2)c1 (stereo not drawn)	-	-	-	-	-	-
Cc1cc(C(=O)N/N=C/c2ccc(OC(=O)c3ccccc3Br)cc2)n[nH]1	-	12	-	-	-	-
SMILES	SENP1 FRET inh	GRIN3A LBD mod	FAS-TE inh	iPSC survival up	Arr AP2 block	H9c2 protect
Cc1onc(-c2ccccc2)c1C(=O)OCC(=O)Nc1ccc(Cl)cc1	-	-	-	-	-	-
N=C1/C(=C/c2cccs2)C(=O)N=C2SN=C(SCc3ccccc3)N12	-	-	-	-	-	-
Cc1ccccc1-c1nnc(SCc2ccc(F)cc2)o1	-	13	-	-	-	-
COc1ccc(NC(=O)c2cc3ccccc3cc2O)cc1	-	-	-	-	-	-
COC(=O)C[C@H]1CC[C@@H]2[C@H](COC[C@H](O)CN2S(=O)(=O)c2ccccc2OC)O1	-	.	.	.	.	.
COc1cccc(Nc2ncnc3c2cnn3-c2cccc(C)c2)c1	-	13	-	-	-	-
Oc1ccc(/C=N/Nc2ccnc3cc(Cl)ccc23)c(O)c1	-	27	-	-	-	-
O=c1oc(Nc2cccc(F)c2)nc2ccccc12	-	-	-	-	-	-
COc1ccc(-c2nc3ccc(C(=O)NCC(OC)OC)cc3nc2-c2ccc(OC)c(OC)c2)cc1OC	-	-	-	-	-	-
COc1ccc(OC)c(/C=N\NC(=O)c2ccc(-c3ccccc3)cc2)c1	-	-	-	-	-	-
C=CCn1c(SCC(=O)c2ccc(O)c(O)c2)nnc1-c1cccc(Cl)c1	-	-	-	-	-	55
Nc1n[nH]c(N)c1N=Nc1cccc(C(F)(F)F)c1	-	20.1	-	-	-	-
O=C(CSc1nc(-c2ccccc2)nc2c1Cc1ccccc1O2)Nc1ccc(C(=O)O)cc1	-	31.6	-	-	-	-
O=C1C(=NO)CCc2ccccc21	-	-	-	-	-	-
O=C(CSc1nnc(-c2cccs2)n1-c1ccccc1)N1CCCC1	-	11	-	-	-	-
COc1cc(Nc2ccn3nc(-c4ccccc4Cl)cc3n2)cc(OC)c1OC	-	.	-	-	.	-
COc1ccc(C(O)c2ncc(-c3ccc4ccccc4c3)[nH]2)cc1F (stereo not drawn)	-	.	-	-	.	-
Cc1ccsc1CNC(=O)C1(C)CCN1C(C)C (stereo not drawn)	-	.	-	-	.	-
O=C(NCc1ccc(C(F)(F)F)cc1)c1ccc(-c2cccnc2)c2ccoc12	-	.	-	-	.	-
COc1ccc(N=Nc2ccc(O)c3ncccc23)cc1	-	-	-	-	-	-
Nc1n[nH]c(=S)n1/N=C1/C(=O)Nc2ccccc21	-	26.3	-	-	-	-
CCCCN(CCCC)C1=Nc2ccccc2N/C1=C(/C#N)C(=O)OCC	-	17	-	-	-	-
NC(=O)c1nsc(C(=O)N(c2ccccc2)C(C(=O)NCc2ccc(F)cc2)c2ccc(O)cc2)c1N (stereo not drawn)	-	-	-	-	-	50

Screens (PubChem BioAssay)
